The values that follow come from ChEMBL document CHEMBL4706770, “SD-91 as A Potent and Selective STAT3 Degrader Capable of Achieving Complete and Long-Lasting Tumor Regression” (ACS Med Chem Lett, 2021).

Calls of active or inactive are those of the source. No cut-off for these calls is given here.

The target of data set [1] is T1, Signal transducer and activator of transcription 4 (Homo sapiens) (UniProt Q14765).
T1 sequence (whole entry): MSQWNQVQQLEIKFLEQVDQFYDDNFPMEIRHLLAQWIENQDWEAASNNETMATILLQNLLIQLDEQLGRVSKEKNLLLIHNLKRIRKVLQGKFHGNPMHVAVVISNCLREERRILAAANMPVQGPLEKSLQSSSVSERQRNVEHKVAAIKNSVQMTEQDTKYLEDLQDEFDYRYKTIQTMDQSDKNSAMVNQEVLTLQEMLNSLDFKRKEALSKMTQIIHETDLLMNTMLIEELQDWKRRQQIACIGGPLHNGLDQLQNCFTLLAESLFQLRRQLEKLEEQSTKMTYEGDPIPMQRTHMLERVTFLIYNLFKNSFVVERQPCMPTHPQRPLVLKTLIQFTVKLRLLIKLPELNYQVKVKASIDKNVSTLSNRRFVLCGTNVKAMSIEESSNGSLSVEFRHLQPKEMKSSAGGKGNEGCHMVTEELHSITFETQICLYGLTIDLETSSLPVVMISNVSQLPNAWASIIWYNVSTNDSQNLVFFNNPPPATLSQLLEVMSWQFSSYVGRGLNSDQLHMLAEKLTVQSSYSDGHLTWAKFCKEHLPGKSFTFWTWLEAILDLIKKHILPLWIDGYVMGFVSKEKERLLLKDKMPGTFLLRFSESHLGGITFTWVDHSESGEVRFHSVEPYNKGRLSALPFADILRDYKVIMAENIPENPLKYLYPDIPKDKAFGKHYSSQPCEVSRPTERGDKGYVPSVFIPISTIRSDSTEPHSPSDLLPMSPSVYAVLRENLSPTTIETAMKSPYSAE
As to the kind of experiment: Induction of STAT4 degradation in human SUP-M2 cells at 0.25 to 100 uM incubated for 14 hrs by Western blot analysis. The class given is cell-based. As to conditions: SUPM2, dose 0.25-100 µM.

The nature of data set [2]: Drug uptake in SCID mouse xenografted with human MOLM16 cells assessed as drug level in plasma at 50 mg/kg, iv measured after 1 hrs by LC-MS/MS. The class given is ADME, organism-based. In a few lines: (§1)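 SCID mice bearing MOLM-16 xenografts given a single iv dose of 50 mg/kg. Concentrations of parent and hydrolysis product measured in plasma (ng/mL) and tumor tissue (ng/g) at 1, 6 and 24 h.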

The nature of data set [3]: Drug uptake in SCID mouse xenografted with human MOLM16 cells assessed as drug level in tumor tissue at 50 mg/kg, iv measured after 24 hrs by LC-MS/MS. The class given is ADME, organism-based. As to conditions: read-out: Drug uptake. The gist of the method: as §1
Data set [4] is described as follows: Drug uptake in SCID mouse xenografted with human MOLM16 cells assessed as drug level in plasma at 50 mg/kg, iv measured after 6 hrs by LC-MS/MS. Type of data set: ADME, organism-based. The gist of the method:
as §1

Data set [5] can be described thus: Drug metabolism in complete cell culture medium assessed as 5-amino-4-(4-(8-((5S,8S,10aR)-8-((S)-5-amino-1-(benzhydrylamino)-1,5-dioxopentan-2-ylcarbamoyl)-6-oxo-5-(5-(phosphonocarbonyl)-1H-indole-2-carboxamido)octahydropyrrolo[1,2-a][1,5]diazocin-3(4H)-yl)-8-oxooct-1-ynyl)-1-oxoisoindolin-2-yl)-5-oxopentanoic acid after 96 hrs by LC/MS/MS analysis. In a few lines: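 Parent compound incubated in the cell culture medium used for the cellular assays, with or without cells, at 37 °C. Percentages of the hydrolysis product and the glutarimide ring-opened product measured at time points up to 96 h.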

Data set [6] addresses Signal transducer and activator of transcription 2 (Homo sapiens, UniProt P52630). As to the kind of experiment: Binding affinity to human recombinant STAT2 assessed as dissociation constant incubated for 15 mins by biolayer interferometry. The gist of the method: (§2)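 Biolayer interferometry with recombinant human STAT1, STAT2, STAT3, STAT4, STAT5A, STAT5B or STAT6 proteins containing their SH2 domain. Compound run in 2× serial dilutions from 200 nM. Kd taken from steady-state fitting of equilibrium responses against concentration using a 1:1 binding model.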

The nature of data set [7]: Drug uptake in SCID mouse xenografted with human MOLM16 cells assessed as drug level in tumor tissue at 50 mg/kg, iv measured after 1 hrs by LC-MS/MS. Type of data set: ADME, organism-based. The settings on record: read-out: Drug uptake. In a few lines: as §1
Data set [8] addresses T2, Signal transducer and activator of transcription 5B (Homo sapiens, UniProt P51692).
T2 sequence (P51692 whole entry): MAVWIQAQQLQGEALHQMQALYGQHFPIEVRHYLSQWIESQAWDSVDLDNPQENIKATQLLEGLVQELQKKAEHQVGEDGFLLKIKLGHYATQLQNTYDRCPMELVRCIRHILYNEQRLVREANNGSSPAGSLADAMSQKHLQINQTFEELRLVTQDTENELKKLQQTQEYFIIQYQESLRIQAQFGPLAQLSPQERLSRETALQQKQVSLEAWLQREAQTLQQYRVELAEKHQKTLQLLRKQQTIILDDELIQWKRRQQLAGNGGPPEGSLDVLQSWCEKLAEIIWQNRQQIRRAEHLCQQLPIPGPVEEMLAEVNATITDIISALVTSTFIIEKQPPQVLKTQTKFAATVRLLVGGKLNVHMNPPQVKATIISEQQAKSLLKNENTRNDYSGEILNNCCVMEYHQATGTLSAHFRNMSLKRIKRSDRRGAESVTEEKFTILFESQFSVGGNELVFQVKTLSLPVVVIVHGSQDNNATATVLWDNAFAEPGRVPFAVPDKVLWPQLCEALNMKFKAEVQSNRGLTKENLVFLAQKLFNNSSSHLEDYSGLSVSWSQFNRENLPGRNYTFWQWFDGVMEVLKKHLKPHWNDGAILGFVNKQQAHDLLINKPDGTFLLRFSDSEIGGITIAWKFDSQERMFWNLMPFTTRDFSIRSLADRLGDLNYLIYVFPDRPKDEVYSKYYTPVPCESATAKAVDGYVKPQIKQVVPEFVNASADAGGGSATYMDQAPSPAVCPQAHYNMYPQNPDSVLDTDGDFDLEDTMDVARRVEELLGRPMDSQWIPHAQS
As to the kind of experiment: Binding affinity to human recombinant STAT5B assessed as dissociation constant incubated for 15 mins by biolayer interferometry. In a few lines: as §2

For data set [9], the target named is Protein cereblon/Signal transducer and activator of transcription 2 (Homo sapiens) (UniProt Q96SW2+P52630). As to the kind of experiment: Protac activity at CRBN/STAT2 in human SU-DHL-1 cells […] at 0.25 to 100 uM incubated for 4 hrs by Western blot analysis. Type of data set: cell-based. The settings on record: dose lower 0.25 µM.

For data set [10], the target named is Protein cereblon/Signal transducer and activator of transcription 1-alpha/beta (Homo sapiens) (UniProt P42224+Q96SW2). As to the kind of experiment: Protac activity at CRBN/STAT1 in human SUP-M2 cells […] at 0.25 to 100 uM incubated for 4 hrs by Western blot analysis. The class given is cell-based. The settings on record: SUPM2, dose lower 0.25 µM.

A short description of data set [11]: Stability of compound in buffer pH 8 assessed as conversion to (2-(((5S,8S,10aR)-8-(((S)-5-amino-1-(benzhydrylamino)-1,5-dioxopentan-2-yl)carbamoyl)-3-(8-(2-(2,6-dioxopiperidin-3-yl)-1-oxoisoindolin-4-yl)oct-7-ynoyl)-6-oxodecahydropyrrolo[1,2-a][1,5]diazocin-5-yl)carbamoyl)-1H-indole-5-carbonyl)phosphonic acid by measuring half life at 37 degC by LC/MS/MS analysis. Type of data set: physicochemical. The gist of the method: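 SD-36 incubated in pH 8 buffer at 37 °C; percentages of parent and hydrolysis products followed over time; half-life of conversion derived from the time course.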

Chain of Signal transducer and activator of transcription 2 (P52630 whole entry, the tested form may be a part): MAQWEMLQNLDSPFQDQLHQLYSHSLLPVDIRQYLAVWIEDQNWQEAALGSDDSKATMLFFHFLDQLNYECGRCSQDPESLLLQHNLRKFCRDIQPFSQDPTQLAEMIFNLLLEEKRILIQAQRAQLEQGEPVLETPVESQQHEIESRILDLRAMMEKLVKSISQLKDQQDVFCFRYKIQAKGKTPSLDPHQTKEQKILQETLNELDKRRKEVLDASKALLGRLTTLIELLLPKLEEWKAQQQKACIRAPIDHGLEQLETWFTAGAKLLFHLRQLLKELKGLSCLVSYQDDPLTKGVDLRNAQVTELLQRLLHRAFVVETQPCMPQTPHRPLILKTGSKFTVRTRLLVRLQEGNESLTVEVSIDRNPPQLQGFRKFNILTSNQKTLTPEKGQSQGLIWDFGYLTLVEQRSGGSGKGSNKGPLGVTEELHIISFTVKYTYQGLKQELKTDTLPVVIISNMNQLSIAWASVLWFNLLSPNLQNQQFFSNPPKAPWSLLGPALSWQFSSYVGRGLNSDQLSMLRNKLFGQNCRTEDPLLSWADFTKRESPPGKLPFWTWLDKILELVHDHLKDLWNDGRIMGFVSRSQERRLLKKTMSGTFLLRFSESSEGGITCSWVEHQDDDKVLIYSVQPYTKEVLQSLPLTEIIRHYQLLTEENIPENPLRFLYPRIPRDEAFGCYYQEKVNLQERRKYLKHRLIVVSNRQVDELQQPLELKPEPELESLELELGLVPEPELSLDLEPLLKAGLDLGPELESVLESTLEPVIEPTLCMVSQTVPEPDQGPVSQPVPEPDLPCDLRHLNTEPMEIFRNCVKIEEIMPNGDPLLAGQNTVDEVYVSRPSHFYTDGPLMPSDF
Chain of Protein cereblon/Signal transducer and activator of transcription 2 (Homo sapiens) (P52630 whole entry, looked up): as the sequence (P52630 whole entry, the tested form may be a part) above
Chain of Protein cereblon/Signal transducer and activator of transcription 2 (Homo sapiens) (Q96SW2 whole entry, looked up): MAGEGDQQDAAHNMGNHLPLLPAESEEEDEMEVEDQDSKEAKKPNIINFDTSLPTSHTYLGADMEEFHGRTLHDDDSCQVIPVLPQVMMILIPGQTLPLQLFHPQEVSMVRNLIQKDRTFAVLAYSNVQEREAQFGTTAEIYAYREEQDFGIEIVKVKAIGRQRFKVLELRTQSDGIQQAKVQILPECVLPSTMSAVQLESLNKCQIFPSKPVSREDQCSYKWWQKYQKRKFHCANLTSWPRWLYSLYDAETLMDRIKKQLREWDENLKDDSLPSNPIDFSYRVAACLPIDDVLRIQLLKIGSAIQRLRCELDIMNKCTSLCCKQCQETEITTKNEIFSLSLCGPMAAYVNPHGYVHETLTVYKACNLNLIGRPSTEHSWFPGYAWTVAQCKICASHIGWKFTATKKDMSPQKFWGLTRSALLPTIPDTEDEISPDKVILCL

In the case of `CC(=O)N1CC[C@H]2CC[C@@H](C(=O)N[C@@H](CCC(N)=O)C(=O)NC(c3ccccc3)c3ccccc3)N2C(=O)[C@@H](NC(=O)c2cc3cc(C(F)(F)P(=O)(O)O)ccc3[nH]2)C1`, in data set [1], the outcome was inactive.
Still for that read-out and setting: as for `CC(=O)N1CC[C@H]2CC[C@@H](C(=O)N[C@@H](CCC(N)=O)C(=O)NC(c3ccccc3)c3ccccc3)N2C(=O)[C@@H](NC(=O)c2cc3cc(C(=O)P(=O)(O)O)ccc3[nH]2)C1`, the entry is “inactive”.
`NC(=O)CC[C@H](NC(=O)[C@@H]1CC[C@@H]2CCN(C(=O)CCCCCC#Cc3cccc4c3CN(C3CCC(=O)NC3=O)C4=O)C[C@H](NC(=O)c3cc4cc(C(=O)P(=O)(O)O)ccc4[nH]3)C(=O)N21)C(=O)NC(c1ccccc1)c1ccccc1` (some centres not stated): the values for the concentration at 1 h in [2] and in data set [7] were 85.5 µg/mL and 16200 ng/g, respectively. Further, the concentration at 24 h in data set [3] is 1800 ng/g. In addition, the concentration at 6 h in data set [4] was 49.2 µg/mL. Moreover, the Drug metabolism in data set [5] was < 10%. The Kd in data set [6] and in data set [8] was > 0.01 µM each time.
For `NC(=O)CC[C@H](NC(=O)[C@@H]1CC[C@@H]2CCN(C(=O)CCCCCC#Cc3cccc4c3CN(C3CCC(=O)NC3=O)C4=O)C[C@H](NC(=O)c3cc4cc(C(F)(F)P(=O)(O)O)ccc4[nH]3)C(=O)N21)C(=O)NC(c1ccccc1)c1ccccc1` (some centres not stated), the concentration at 1 h in data set [2] was 103 µg/mL; in data set [7] it was 7720 ng/g. In addition, in data set [3], the concentration at 24 h was found to be 275 ng/g. In addition, the outcome in data set [9] and in data set [10] was inactive. For the same molecule, in data set [4], the concentration at 6 h turned out to be 1.29 µg/mL. The Drug metabolism in [5] is 10%. The t1/2 in [11] stood at 4 h.
